Laboratory results taken from ChEMBL document CHEMBL4513216, “Probing the Open Global Health Chemical Diversity Library for Multistage-Active Starting Points for Next-Generation Antimalarials” (ACS Infect Dis, 2020).

Experiment: Toxicity liver stage against HepG2, at 10uM
Format: cell-based
Parameters: test concentration 10 uM, cell line HepG2-A16-CD81EGFP
Settings: human, HepG2-A16-CD81EGFP cells; read-out: INHIBITION
Procedure, shortened: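 Uninfected HepG2-A16-CD81EGFP cells, 3 × 10^3 per well, 1536-well, plated on prespotted compound at 10 μM final, parasite-free screening media added to match infected plates; puromycin 10 μM positive, DMSO 0.5% negative; run in parallel with 48 h PbLuc assay at 37 °C, 5% CO2; viability by CellTiter-Glo luminescence, normalized to controls.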

SMILES	cytotoxicity at 10 µM [%]
CCn1cnnc1CNc1nc(C)nc2scc(CC(C)C)c12	-3.17
O=C1CO[C@H]2CN(Cc3c[nH]c4ccccc34)C[C@H]2N1	1.61
CN(C)[C@@H]1CO[C@H](CNC(=O)c2cccs2)[C@H]1O	-1.37
CC(C)(C)c1cc(C[C@H]2CNCC[C@H]2CC(=O)Nc2ccccc2)no1	-2.4
CCN1CCN(C(=O)c2cn(Cc3ccccc3)c3ncccc23)CC1	-1.6
CCOc1c(C(N)=O)cn(C)c1-c1nc2cc(NC(C)=O)ccc2n1C	-46.9
CC(C)CSc1ccc(-n2cccn2)nn1	-218
O=C(c1cc(C2CC2)on1)N1CCC(Oc2ncccc2Br)CC1	3.96
CN(C)c1cnnc(N2CCN(C(=O)Cc3ccccc3)CC2)c1	5.5
O=C(NCc1cc(C2CC2)n(C2CCCC2)n1)C1CC1	2.16
Cc1oncc1C(=O)N1CC2CC1(C(=O)N(C)C)C2	-0.95
O=C(C1CCCO1)N1CCC2(CC1)COCCN2CC1CC1 (stereo unspecified)	2.79
COCCN1CCC2(CC1)CC(OCC1CC1)c1ccc(C)cc12 (stereo unspecified)	15.5
O=C(NCc1ccccc1)N1Cc2nc(COCC3CC3)oc2C1	8.67
CN(C)CCNC(=O)c1ccccc1NC(=O)c1cc(Cl)ccc1Cl	-1.02
Cc1nc(N2CCCC2)nc2c1CCN(C(=O)C1CCCC1)CC2	-0.265
CN1CC(Oc2ccccc2)=NC(SCC(=O)Nc2ccc(Cl)cc2)=N1	-10.2
Cc1nn(C)c2c(N3CCN(C(=O)C4CC4)CC3)ncnc12	9.02
CCCNC(=O)c1nn(CC)cc1NC(=O)c1cn(C)nc1C	-5.63
CCOc1cc(C(=O)N2CCN(C)CC2)cc2occc12	7
CCc1c(O)nc2nc(N3CCCC3)nn2c1C	10
O=C1CO[C@H]2CN(Cc3cccc(F)c3F)C[C@@H]2N1C1CCOCC1	-12.3
Cc1cc(C)nc(Nc2cccc(C3CCCN(S(C)(=O)=O)C3)n2)n1 (stereo unspecified)	-9.62

SMILES	cytotoxicity at 10 µM [%]
Cc1cc(C(=O)N2CCCC2c2nc(C)cc(O)n2)on1 (stereo unspecified)	-15.2
CS(=O)(=O)c1snnc1C1CCN(Cc2cccc(O)c2)CC1	-8.91
Cc1ccc(C(=O)N2CC[C@H](Oc3cccnc3C)[C@@H](O)CC2)s1	-5.58
CCCC1c2cccn2CCN1C(=O)c1cc(CC)no1 (stereo unspecified)	-14.9
CC1(C(=O)N2CCOCC2)CN(Cc2ccccn2)CCO1 (stereo unspecified)	2.86
O=S1(=O)NCC2(CCN(Cc3ccncc3)CC2)Oc2ncccc21	5.97
N#CCCn1cnc2c(Br)cc(Br)cc2c1=O	-5.35
Cc1cc(C2CCCN2C(=O)COc2ccc(CC#N)cc2)no1 (stereo unspecified)	-38.9
O=C(CSCCN1CCOCC1)N1CCCCCC1	10.4
COc1ccccc1C(C#N)NC(=O)c1cccc2c1oc(=O)n2C (stereo unspecified)	3.3
O=C(c1cc(C2CC2)nc2onc(-c3ccccc3)c12)N1CC(O)C1	-50.5
COc1ccc2c(c1)CCCN2C(=O)NC1CCCCNC1=O (stereo unspecified)	-139
Cc1cc(C)c(CNC(=O)NCCCNc2ccccn2)c(=O)[nH]1	-43
CS(=O)(=O)c1cccc2c1CCCN2C(=O)Cc1cccc(F)c1	8.14
CC(C)CC(NCc1ccsc1)c1ccccn1 (stereo unspecified)	-2.56
COc1cc(CN(C)C(=O)NCCC(=O)NC2CCCC2)ccc1SC	-8.9
CCOc1ccccc1N(C)C(=O)c1cscn1	-0.704
CC(C)(C)c1noc(OCC(=O)NCC(F)(F)F)n1	8.81
CCS(=O)(=O)CCNC(=O)C1(c2cccc(Cl)c2)CC1	-4
Cc1nc(C(=O)N(C)CC2CC2)nn1-c1ccccc1C(C)C	5.38
CCOc1ncccc1C(=O)NCC(O)c1ccc(F)c(F)c1 (stereo unspecified)	9.45
COc1ccc(F)cc1CSCC(=O)N(C)C1CC1	0.611
CC(O)C1CCN(Cc2nccn2CC(F)(F)F)CC1 (stereo unspecified)	4.29

SMILES	cytotoxicity at 10 µM [%]
Cc1cc(CNC(=O)CN2CCN(C(=O)OC(C)(C)C)CC2)ccc1F	-11.2
CC(C)N(C)C(=O)c1ccc(CNc2ncc(C#N)cc2Cl)cc1	15.9
Cc1cnc(CN(C)C2CCN(Cc3nc4c(F)cccc4[nH]3)C2)o1 (stereo unspecified)	2.53
O=C(c1ccc(O)nc1)N1CCN(C(=O)c2ccc(F)cc2F)CC1	-1.35
Cc1ccnc(NC(=O)C2CCN(CCCn3ccnc3C)CC2)c1	-58.2
CCOc1cc(F)ccc1NC(=O)NCC(c1cnn(C)c1)N(C)C (stereo unspecified)	5.09
CN1CC(C(=O)NCc2cccnc2OCC(F)(F)F)CC1=O (stereo unspecified)	-6.6
CC1CN(C(=O)CCc2cc(Br)cs2)CCO1 (stereo unspecified)	-8.48
CCNC(=O)NC(=O)CNC1(c2noc(C)n2)CCCCC1	-1.3
O=C1CO[C@@H]2CN(S(=O)(=O)c3ccccc3F)C[C@H]2N1	0.0416
Cc1ccc2c(c1)C1(CCN(C(N)=O)CC1)CN2CC1CC1	-109
CNC(=O)CC1CC2(CCNCC2)c2cc(F)ccc21 (stereo unspecified)	-107
Nc1ccnc(N2CCCC(CO)(Cc3cccc(Cl)c3)C2)n1 (stereo unspecified)	0.528
Cc1nc(CCCNC(=O)C2CC(=O)N(C3CCCC3)C2)sc1C (stereo unspecified)	3.01
CC(C)[C@H]1CN(Cc2nccn2C)C[C@@H]1NC(=O)COCC(N)=O	-0.0298
CCCN1CC(NC(=O)Nc2nc(C)n(C(C)C)n2)CC1=O (stereo unspecified)	-3.04
CCOCc1nc(-c2ccc(F)cc2Cl)n(C)n1	-10.2
CNc1cc(C)nc(N2C[C@H](NC(=O)C3CCOCC3)[C@@H](C3CC3)C2)n1	4.41
Cc1noc(C)c1CN(C)C(=O)c1cnc(C2CC2)nc1O	-4.65
CCc1cnc(NCC2OCCc3ccccc32)nc1 (stereo unspecified)	-3.6
C[C@@H]1CN(C2CCN(Cc3nn(C)c4cccc(Cl)c34)CC2)C[C@H](C)O1	-6.48
Cc1[nH]c2ccc(C#N)cc2c1CCNc1ncnc2c1CCNCC2	-11.2
CN(Cc1cc2n(n1)CCNC2)Cc1n[nH]c2c1CCCCC2	-6.32

SMILES	cytotoxicity at 10 µM [%]
CN(Cc1n[nH]c(=O)n1Cc1ccco1)S(C)(=O)=O	-1.25
Cc1cc(CN(C)C(=O)C(c2ccccc2C)N(C)C)on1 (stereo unspecified)	3.65
Cc1nc[nH]c1CN1CCC(C2CCN(CCc3ccccc3)C2)CC1 (stereo unspecified)	-3.52
CN(Cc1cnc(N)nc1)C(=O)C1CCN(C(=O)C2CCCC2)CC1	-1.42
COc1ccc(C2(C(=O)NCc3c(C)ncc4c3CCNC4)CC2)cc1	-50.7
COc1ccc([C@@H]2CN(C(=O)CS(C)(=O)=O)C[C@H]2NC(C)=O)cc1	0.541
CSc1nc(C)cc(N2CCC(c3ncc[nH]3)CC2)n1	-10.6
Cc1c(-c2n[nH]c3c2CN(CC2CCOC2)CC3)cccc1C(F)(F)F (stereo unspecified)	-43.2
O=c1[nH]c(-c2ccccc2F)nc2c1CCNC2	-2.72
CCc1ccc2nc(-c3cnn(C)c3)cc(C(=O)N3CCOCC3)c2c1	-2.96
CSCCCN1CCC[C@]2(C(=O)O)CN(c3cnccn3)CC[C@@H]12	8.26
CN(C)C(=O)c1ccc(C(C(=O)O)N(C)Cc2ccccc2Cl)cc1 (stereo unspecified)	-54.6
Cc1nn(C)c2nc(NCCOCCO)sc12	-5
c1ccc(-c2nc(CN3CCCC3Cn3cccn3)no2)cc1 (stereo unspecified)	-6.69
Cc1nccc(-c2cccc(NCC(=O)N3CCNC(=O)C3)c2)n1	-0.797
COc1ccc(CN(C)C(=O)NCc2c(C)cc(C)nc2OC)cc1	-7.11
CC(O)CN1CCC(CNCc2ccc(OC(F)(F)F)cc2)CC1 (stereo unspecified)	-13.6
Cc1nnc2n1CCN(CCC(=O)Nc1sccc1C#N)C2	-2.28
CC(C)(C)c1nnc(CN2CCCC(c3cc(C(N)=O)[nH]n3)C2)o1 (stereo unspecified)	-7.89
CCOC1CCCN(C(=O)c2sccc2-n2cnnn2)C1 (stereo unspecified)	4.39
Cc1noc(C)c1CNC(=O)N1CCN(Cc2cscn2)CC1	-6.31
Cc1ccc(NC2CCN(C(=O)COc3cccnc3)CC2)nn1	1.3
CCOc1ncccc1C(=O)NCCN(CC)C1CC1	4.4

SMILES	cytotoxicity at 10 µM [%]
O=C(c1ccn[nH]1)N1CCCC(n2cncn2)C1 (stereo unspecified)	1.56
COc1ccc(C)cc1CC(=O)N1CCN(CC(C)O)CC1 (stereo unspecified)	-8.65
CCN(Cc1nc2c(cnn2C)c(=O)[nH]1)Cc1cccs1	1.49
O=C1COc2c(cccc2C(=O)N2CCCCC2Cn2cccn2)N1 (stereo unspecified)	4.07
COCCNc1ccc(CC2CCCNC2)cn1 (stereo unspecified)	7.29
C=C(C)CN1CCN(Cc2cnc(-c3ccc(OC)cc3)nc2)CC1	-3.41
COc1ccc(CNC(Cc2ccsc2)c2ccc(C)cn2)cc1OC (stereo unspecified)	-4.88
CNC(=O)c1cccc(C2CNCCN2C(=O)c2cccc(F)c2)c1 (stereo unspecified)	-7.9
O=C(c1ccco1)N1CCOC2(COCCN(c3ncccn3)C2)C1 (stereo unspecified)	-102
Cc1cccc(CN2CCc3c(CNC(=O)CC#N)nn(C)c3C2)n1	4.89
O=C(NCc1ccco1)[C@H]1C[C@@H]2CCN(c3cccc(F)c3)C[C@H]2O1	8.68
COCCN1C(=O)CCC12CCCN(Cc1ccccc1F)C2 (stereo unspecified)	3.64
CN(C)C(=O)[C@@H]1C[C@@H]2[C@@H](CCN2Cc2nccs2)O1	-1.42
c1cnc(N2CCO[C@H]3CN(CC4CCOC4)C[C@H]32)cn1 (stereo partly specified)	-104
O=C(c1ccsc1)N1CCO[C@@H]2CN(Cc3ccco3)CC[C@@H]2C1	-98.6
CCS(=O)(=O)N1C[C@@H](OCc2cccnc2)[C@H]2OCCC[C@H]21	3.6
CC(C)CC(=O)NCCn1nc(C2CCNC2)c2cccnc21 (stereo unspecified)	-25
O=C1Nc2ccccc2C12CCN(Cc1cccs1)CC2	-0.184
COc1ccccc1C(=O)NC(c1ccccn1)C1CCC(CN)CC1 (stereo unspecified)	-12.8
